What was measured:
Caco-2 [1] = experiment: Cytotoxicity activity against Caco-2 cells after 48 by MTT assay; assay type: cell-based; settings: Homo sapiens
Method in brief: (§1)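 Caco-2 cells in Earle's MEM with 10% FCS, glutamine, non-essential amino acids, penicillin/streptomycin; seeded at 2 × 10^4 cells cm−2, 24 h before drug. Compounds (stock in 20% DMSO, diluted in medium) at 0.01–40 µM for 24 or 48 h, 37 °C. MTT 1 mg/ml in serum-free medium 4 h, DMSO solubilisation, A560. IC50 = 50% absorbance reduction vs control from fitted log line; six replicates, mean ± SD.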

Caco-2 [2] = experiment: Cytotoxicity activity against Caco-2 cells after 24 by MTT assay; assay type: cell-based; settings: Homo sapiens; method in brief: as §1
Leishmania infantum = experiment: Cytotoxicity activity against Leishmania infantum after 72 hrs by MTT assay; assay type: functional, organism-based
Method in brief: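 L. infantum promastigotes (clone MHOM/MA671TMA-P263), log phase (2-day culture), grown at 27 °C in RPMI with 10% heat-inactivated FBS, 2 mM glutamine, 20 mM Hepes, penicillin/streptomycin. 10^6/ml exposed to serial drug concentrations (0.30–100 µM) for 3 days, 27 °C. MTT 0.25 mg/ml final, 4 h, 27 °C; SDS/DMF pH 4.8 lysis 1 h at 37 °C, A550. Growth IC50 by linear regression; at least five assays, ± SD.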

Compound | IC50 (Caco-2 [1]) [nM] | IC50 (Caco-2 [2]) [nM] | IC50 (Leishmania infantum) [nM]
O=C1c2cccc3cccc(c23)C(=O)N1CCCNCCCCCCCCCCNCCCN1C(=O)c2cccc3cccc(c23)C1=O [BNIPDADEC] | 360 | 770 | 
O=C1c2cccc3cccc(c23)C(=O)N1CCCNCCCCCCCCCNCCCN1C(=O)c2cccc3cccc(c23)C1=O [BNIPDANON] | 670 | 3600 | 780
O=C1c2cccc3cccc(c23)C(=O)N1CCCNCCCCCCCCNCCCN1C(=O)c2cccc3cccc(c23)C1=O [BNIPDAOCT] | 3200 | 6200 | 780
O=C1c2cccc3cccc(c23)C(=O)N1CCCNCCNCCNCCCN1C(=O)c2cccc3cccc(c23)C1=O [BNIPDETA] | 22300 | 21700 | 740
O=C1c2cccc3cccc(c23)C(=O)N1CCCNCCCNCCCNCCCN1C(=O)c2cccc3cccc(c23)C1=O [BNIPDPTA] | 1540 | 5140 | 1540
O=C1c2cccc3cccc(c23)C(=O)N1CCCNCCCCNCCCNCCCN1C(=O)c2cccc3cccc(c23)C1=O [BNIPSPD] | 150 | 470 | 470

Source: ChEMBL document CHEMBL1144485, “The synthesis and the in vitro cytotoxicity studies of bisnaphthalimidopropyl polyamine derivatives against colon cancer cells and parasite Leishmania infantum” (Bioorg Med Chem, 2007)
